Measurements from ChEMBL document CHEMBL4619794, “2-Aminooxazole as a Novel Privileged Scaffold in Antitubercular Medicinal Chemistry” (ACS Med Chem Lett, 2020).
≈ marks a conversion by molar mass, not a printed value.

Assays:
[1] = test system: Mycobacterium tuberculosis; assay: Antimycobacterial activity against Mycobacterium tuberculosis H37Rv ATCC 27294 assessed as reduction in bacterial growth incubated for […] by alamar blue assay; assay type: functional
[2] = Kinetic solubility of compound in water incubated for 4 hrs by HPLC-MS/MS analysis; assay type: physicochemical; conditions: read-out: Kinetic_solubility
[3] = Kinetic solubility of compound in PBS at pH 7.4 incubated for 4 hrs by HPLC-MS/MS analysis; assay type: physicochemical; conditions: read-out: Kinetic_solubility
[4] = Metabolic stability in human liver microsomes assessed as half life at 1 uM measured upto 60 mins by HPLC-MS/MS analysis; assay type: ADME, Microsome
Procedure, shortened: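 Half-life of the compound in human liver microsomes, expressed in minutes. Reported as mean ± SD, n = 3.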

[5] = Metabolic stability in human liver microsomes assessed as intrinsic clearance at 1 uM measured upto 60 mins by HPLC-MS/MS analysis; assay type: ADME, Microsome; conditions: read-out: CLH
Procedure, shortened: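 Intrinsic clearance derived from the microsomal in vitro half-life as (0.693/t1/2) × (mL incubation/mg microsomes) × (45 mg microsomes/g liver) × (20 g liver/kg body weight). Expressed in mL min–1 kg–1.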

[6] = Glutathione reactivity of compound assessed as GSH adduct formation incubated for 24 hrs by HPLC-MS analysis; assay type: physicochemical; set-up: concentration or dose not given beside the values
Procedure, shortened: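 Compounds incubated 24 h with GSH in 1:100 molar excess, then analysed by HPLC–MS/MS in full-scan mode. Both the singly charged [M + H]+ and doubly charged [M + 2H]2+ conjugate ions were monitored. Percentage conjugate = (sum of both conjugate ion peak areas)/(parent [M + H]+ peak area).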

[7] = test system: Mycobacterium tuberculosis; assay: Antimycobacterial activity against Mycobacterium tuberculosis assessed as reduction in bacterial growth by microdilution method; assay type: functional
[8] = test system: Vero; assay: Cytotoxicity against African green monkey Vero cells; assay type: cell-based; conditions: chlorocebus sabaeus
[9] = test system: Mycobacterium tuberculosis; assay: Antimycobacterial activity against Mycobacterium tuberculosis assessed as reduction in bacterial growth incubated for 21 days by REMA assay; assay type: functional; conditions: 504 h

| SMILES | MIC [1] [µM] | solubility kinetic at 4 h [2] [µM] | solubility kinetic at 4 h [3] [µM] | half-life at 1 µM [4] [min] | CLint scaled at 1 µM [5] [mL/min/kg] | Activity [6] [%] | MIC [7] [µM] | Activity [8] | MIC [9] [µM] |
| --- | --- | --- | --- | --- | --- | --- | --- | --- | --- |
| COc1ccc(-c2csc(Nc3ccc(C)cc3)n2)cc1 | 13 (≈ 3.85 µg/mL) | 20 (≈ 5.93 µg/mL) | 1.2 (≈ 0.356 µg/mL) | 14.5 | 42.9 | 13.9 |  |  |  |
| COc1ccc(-c2coc(Nc3ccc(C)cc3)n2)cc1 | > 100 | 0.7 (≈ 0.196 µg/mL) | 1.1 (≈ 0.308 µg/mL) | 20.9 | 29.9 | 14.2 |  |  |  |
| CCOC(=O)c1cc(-c2csc(Nc3ccc(C)cc3)n2)on1 |  | 54.9 (≈ 18.1 µg/mL) | 27.7 (≈ 9.12 µg/mL) | 3.3 | 189 | 3.7 | 1.5 (≈ 0.494 µg/mL) |  |  |
| Cc1ccc(Nc2nc(-c3cc(C(=O)Nc4ccccn4)no3)co2)cc1 |  | 24 (≈ 8.67 µg/mL) | 9.3 (≈ 3.36 µg/mL) | 15 | 41.5 | 2.1 |  | Non-Toxic | 6.9 (≈ 2.49 µg/mL) |
| Cc1ccc(Nc2nc(-c3cc(C(F)(F)F)ccc3F)co2)cc1 | 12.3 (≈ 4.14 µg/mL) | 5.2 (≈ 1.75 µg/mL) | 5.9 (≈ 1.98 µg/mL) | 22.6 | 27.6 | 14.2 |  |  |  |
| Cc1ccc(Nc2nc(-c3cc(C(F)(F)F)ccc3F)cs2)cc1 | 27.5 (≈ 9.69 µg/mL) | 24 (≈ 8.46 µg/mL) | 7.5 (≈ 2.64 µg/mL) | 22.4 | 27.9 | 10.4 |  |  |  |
| Cc1ccc(Nc2nc(-c3cc(C(=O)Nc4ccccn4)no3)cs2)cc1 |  | 2.9 (≈ 1.09 µg/mL) | 2.4 (≈ 0.906 µg/mL) | 16.1 | 38.8 | 7.1 | 0.16 (≈ 0.0604 µg/mL) |  |  |
| CCOC(=O)c1cc(-c2coc(Nc3ccc(C)cc3)n2)on1 | 2.3 (≈ 0.721 µg/mL) | 9.1 (≈ 2.85 µg/mL) | 6.8 (≈ 2.13 µg/mL) | 2.7 | 226 | 15.8 |  | Non-Toxic |  |
